The results in this text go back to ChEMBL document CHEMBL4325832, “Novel Benzazole Derivatives Endowed with Potent Antiheparanase Activity” (J Med Chem, 2018).

Assay [1] relates to U-87 MG. The assay is described as follows: Inhibition of cell invasion in human U87MG cells at 1 uM after 24 hrs by SRB staining based matrigel invasion chamber assay relative to control. It counts as functional, U-87MG ATCC. In outline:
(§1)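 HT1080, U87MG and U2OS cells pretreated with compound in complete medium for 24 h, harvested, resuspended in serum-free medium and seeded at 2.5 × 10^4 cells/filter into Growth Factor Reduced Matrigel-coated Transwell upper chambers. Same concentration in both upper and lower chambers. After 24 h, invaded cells SRB-stained and counted under microscope at 40X-100X. Student's 2-tailed t test, P<0.05.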
(The SRB assay estimates cell density from bound dye.)

The subject of assay [2] is U2OS. Briefly: Inhibition of cell invasion in human U2OS cells at 1 uM after 24 hrs by SRB staining based matrigel invasion chamber assay relative to control. The format is functional. In outline:
as §1

In assay [3] the test system is HT-1080. The assay is described as follows: Antiproliferative activity against human HT1080 cells after 3 days by SRB assay.
In assay [4] the test system is HT-1080. The assay is described as follows: Inhibition of cell invasion in human HT1080 cells at 1 uM after 24 hrs by SRB staining based matrigel invasion chamber assay relative to control. It counts as functional. The note with it: HT-1080, 24 h. Put shortly:
as §1

Assay [5] concerns HT-1080. The assay is described as follows: Downregulation of HPSE1 mRNA expression in human HT1080 cells at 1 uM after 24 hrs by qPCR analysis. The format is functional, cell-based. Put shortly: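 HT1080 cells treated 24 h with compound at 1 μM. Total RNA extracted and reverse-transcribed. HPSE-1 mRNA quantified by real-time qPCR using the ΔΔCt method, […]. Expressed as percent of untreated cells.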

Assay [6] in a line: Antiproliferative activity against human CME1 cells after 72 hrs by cell counting analysis.
A short description of assay [7]: Antiproliferative activity against human CME1 cells assessed as inhibition of cell proliferation at 3.1 uM after 24 hrs by cell counting analysis relative to control. The arrangement: scale not given: the % may be the effect or the level left. It counts as functional. Put shortly:
(§2)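 CME-1 or A204 cells in RPMI plus 10% FBS, exposed to drug in DMSO or solvent alone for 24 h. Proliferation assessed by cell counting and expressed as percent inhibition versus control. DMSO final 0.5% (CME-1) or 0.25% (A204).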

Assay [8] has as its system A204. Briefly: Anti-invasive activity against human A204 cells after 24 hrs by SRB staining based matrigel invasion chamber assay. It counts as functional, cell-based. In outline:
(§3)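 CME-1 or A204 cells pretreated with drug in complete medium for 24 h, then resuspended in serum-free medium and placed in upper chamber of Growth Factor Reduced Matrigel-coated Transwells (1.2 × 10^5 CME-1 or 1.8 × 10^5 A204 cells/filter). Same drug concentration in both upper and lower chambers, 24 h. Invaded cells SRB-stained and counted microscopically. DMSO final 0.5% (CME-1) or 0.25% (A204).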

The species named for assay [9] is Homo sapiens. Briefly: Anti-invasive activity against human CME1 cells after 24 hrs by SRB staining based matrigel invasion chamber assay. It counts as functional, cell-based. Put shortly: as §3
In assay [10] the test system is A204. The assay is described as follows: Antiproliferative activity against human A204 cells after 72 hrs by cell counting analysis. The note with it: A204, 72 h.
Assay [11] relates to A204. The assay is described as follows: Antiproliferative activity against human A204 cells assessed as inhibition of cell proliferation at 3.1 uM after 24 hrs by cell counting analysis relative to control. It counts as functional. The arrangement: scale not given: the % may be the effect or the level left. Put shortly:
as §2

The test system of assay [12] is A204. The note with it: Homo sapiens, 1.5 uM.
For assay [13], the species on record is Homo sapiens. To be noted: 1.5 uM.
The test system of assay [14] is U-87 MG. Briefly: Antiproliferative activity against human U87MG cells after 3 days by SRB assay.
Assay [15] concerns U2OS. The assay is described as follows: Antiproliferative activity against human U2OS cells after 3 days by SRB assay.
Assay [16] has as its system U2OS. The note with it: Homo sapiens, 10 uM.
Assay [17] has as its system HT-1080. The assay is described as follows: Inhibition of cell invasion in human HT1080 cells at 10 uM after 24 hrs by SRB staining based matrigel invasion chamber assay relative to control. The format is functional. In outline: as §1
The test system of assay [18] is U-87 MG. The assay is described as follows: Inhibition of cell invasion in human U87MG cells at 10 uM after 24 hrs by SRB staining based matrigel invasion chamber assay relative to control. It counts as functional, U-87MG ATCC. In outline: as §1
In assay [19] the target is T1, Heparanase (Homo sapiens, UniProt Q9Y251).
T1 sequence (Q9Y251 whole entry): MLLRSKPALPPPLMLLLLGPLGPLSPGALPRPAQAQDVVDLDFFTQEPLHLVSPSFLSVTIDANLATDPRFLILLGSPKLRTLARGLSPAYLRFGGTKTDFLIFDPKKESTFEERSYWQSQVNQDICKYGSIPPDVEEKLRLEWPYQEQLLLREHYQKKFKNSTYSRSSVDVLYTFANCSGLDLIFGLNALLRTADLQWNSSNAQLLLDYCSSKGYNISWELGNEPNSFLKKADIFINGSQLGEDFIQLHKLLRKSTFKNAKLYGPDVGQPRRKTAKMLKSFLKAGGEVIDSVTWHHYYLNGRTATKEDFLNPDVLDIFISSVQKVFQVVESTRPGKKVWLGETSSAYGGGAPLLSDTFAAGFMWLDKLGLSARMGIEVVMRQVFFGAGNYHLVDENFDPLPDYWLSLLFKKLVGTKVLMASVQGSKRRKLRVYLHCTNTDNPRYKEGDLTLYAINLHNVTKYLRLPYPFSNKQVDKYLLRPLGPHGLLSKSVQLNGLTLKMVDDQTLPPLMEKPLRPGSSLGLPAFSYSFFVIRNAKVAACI
Briefly: Inhibition of recombinant HPSE GS3 (unknown origin) using fondaparinux as substrate incubated for 3 hrs in absence of light by WST1 based colorimetry.

The test system of assay [20] is U2OS. Briefly: Inhibition of cell invasion in human U2OS cells at 10 uM after 24 hrs by SRB staining based matrigel invasion chamber assay relative to control. To be noted: read-out: INH.

Molecules are shown by their SMILES. Activity calls are given as the source filed them. No cut-off for these calls is given here.

As usually defined, the IC50 is the concentration needed to halve the response being measured. On to `COc1ccc(C(=O)Nc2ccc(CNc3ccc(-c4nc5ccccc5[nH]4)cc3F)cc2)cc1Br`, for which the inhibition at 1 µM in [1], in assay [2] and in [4] was 50 to 90% each time. Also, the IC50 stood at 8.7 µM in [3] (Homo sapiens, HT-1080, 72 h); 3.9 µM in assay [6]; 3.4 µM in [10]; 2.8 µM in assay [14] (Homo sapiens, U-87 MG, 72 h); 1.7 µM in assay [15] (Homo sapiens, U2OS, 72 h). Moreover, in assay [5], the result was Active. For the same compound, the Activity was 15% in assay [7], “Dose-dependent effect” in assay [8], “Dose-dependent effect” in assay [9] and 5% in [11]. Further, the inhibition result in assay [12] and in assay [13] was “inactive” each time.

For `COc1ccc(C(=O)Nc2ccc(CNc3ccc(-c4nc5cc(CC(=O)N[C@@H](CCC(=O)O)C(=O)O)ccc5o4)cc3F)cc2)cc1Br`, the IC50 entry in assay [3] (ht-1080), in assay [14] (u-87mg atcc) and in assay [15] (u2os) was “Not Active” throughout. In assay [16], the inhibition result is “inactive”. Besides, the inhibition at 10 µM lay within 50 to 90% in [17] (HT-1080, 24 h) and 50 to 90% in assay [18].

As to `COc1ccc(C(=O)Nc2ccc(CNc3ccc(-c4nc5cc(CC(=O)O)ccc5[nH]4)cc3)cc2)cc1Br`, the IC50 in assay [19] is > 10 µM.

Consider `COc1ccc(C(=O)Nc2ccc(CNc3ccc(-c4nc5cc(CC(=O)O)ccc5o4)cc3)cc2)cc1Br`, for which the IC50 in [19] was > 10 µM.

As for `COc1ccc(C(=O)Nc2ccc(CNc3ccc(-c4nc5cc(CC(=O)NCC(=O)O)ccc5o4)cc3F)cc2)cc1Br`, the IC50 result in assay [3] (ht-1080), in [14] (u-87mg atcc) and in [15] (u2os) was “Not Active” in each case.

As to `COc1ccc(C(=O)Nc2ccc(CNc3ccc(-c4nc5cc(CC(=O)NCB(O)O)ccc5o4)cc3F)cc2)cc1Br`, the IC50 in [19] is > 10 µM.

As for `COc1ccc(C(=O)Nc2ccc(CNc3ccc(-c4nc5ccccc5[nH]4)cc3)cc2)cc1Br`, the inhibition at 1 µM in [1], in assay [2] and in assay [4] was 50 to 90% each time. Further, the IC50 in assay [3] (Homo sapiens, HT-1080, 72 h) was found to be 3.1 µM; in [14] (Homo sapiens, U-87 MG, 72 h), 2.7 µM; in [15] (Homo sapiens, U2OS, 72 h) it was 2.1 µM. The outcome in assay [5] was inactive.

With `COc1ccc(C(=O)Nc2ccc(CNc3ccc(-c4nc5cc(CC(=O)NCC(=O)O)ccc5[nH]4)cc3F)cc2)cc1Br`, the IC50 result in [3] (ht-1080) is “Not Active”; in assay [19], 0.64 µM; in [14] (u-87mg atcc) it was “Not Active”; in [15] (u2os), “Not Active”. The inhibition entry in assay [17] and in assay [18] (U-87MG ATCC) was “inactive” in each case. For the same compound, the inhibition at 10 µM in assay [20] was < 50%.

Regarding `COc1ccc(C(=O)Nc2ccc(CNc3ccc(-c4nc5cc(CC(=O)N[C@@H](CCCCN)C(=O)O)ccc5o4)cc3F)cc2)cc1Br`, the IC50 in assay [19] was > 10 µM.
